Data taken from ChEMBL document CHEMBL4680371, “Design and Structure-Activity Relationship of a Potent Furin Inhibitor Derived from Influenza Hemagglutinin” (ACS Med Chem Lett, 2021).
Where a SMILES comes first, the peptide text is derived from it.

Key:
[1] = Half life in CD1 mouse plasma by LC-MS/MS analysis; assay type: ADME, cell-free; conditions: CD1, mouse
How it was run: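 Peptide incubated ex vivo in mouse plasma at 37 °C and sampled at several time points, using the ng/mL concentration range. Intact peptide quantified by high-resolution mass spectrometry and expressed as percentage remaining; t1/2 derived from the time course. Each time point run in triplicate; mean and mean ± SD reported.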

Furin = Furin (Homo sapiens, UniProt P09958); test: Inhibition of recombinant soluble human furin using pyroGlu-Arg-Thr-Lys-Arg-methyl-coumaryl-7-amide as substrate measured after 1 hr
Chain of Furin (P09958 whole entry): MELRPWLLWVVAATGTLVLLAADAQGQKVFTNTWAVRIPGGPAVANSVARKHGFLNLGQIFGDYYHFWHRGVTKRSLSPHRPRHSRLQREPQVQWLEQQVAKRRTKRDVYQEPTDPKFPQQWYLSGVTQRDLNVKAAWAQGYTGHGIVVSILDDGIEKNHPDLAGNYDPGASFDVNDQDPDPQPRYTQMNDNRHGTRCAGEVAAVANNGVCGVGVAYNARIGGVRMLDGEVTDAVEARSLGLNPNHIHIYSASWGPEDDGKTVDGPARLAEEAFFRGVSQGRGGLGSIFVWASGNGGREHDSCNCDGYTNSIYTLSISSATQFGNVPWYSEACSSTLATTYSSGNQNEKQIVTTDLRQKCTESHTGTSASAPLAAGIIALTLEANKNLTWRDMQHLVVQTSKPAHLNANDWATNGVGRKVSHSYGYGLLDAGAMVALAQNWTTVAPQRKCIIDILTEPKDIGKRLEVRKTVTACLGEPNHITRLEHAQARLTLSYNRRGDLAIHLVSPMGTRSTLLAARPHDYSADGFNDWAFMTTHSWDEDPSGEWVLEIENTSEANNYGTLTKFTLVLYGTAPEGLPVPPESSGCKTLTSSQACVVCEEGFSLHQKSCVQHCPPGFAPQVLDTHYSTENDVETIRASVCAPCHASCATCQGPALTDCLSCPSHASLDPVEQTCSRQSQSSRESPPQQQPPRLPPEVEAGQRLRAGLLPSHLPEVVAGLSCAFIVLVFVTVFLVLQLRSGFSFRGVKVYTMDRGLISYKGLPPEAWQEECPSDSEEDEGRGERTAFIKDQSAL
How it was run: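 Soluble human recombinant furin was tested in a competitive kinetic assay. Ki is reported as the mean ± SD of at least two independent experiments.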

Row | Compound | half-life [1] | Ki (Furin)
1 | CC(=O)N[C@@H](CCCNC(=N)N)C(=O)N[C@@H](Cc1ccccc1)C(=O)N[C@@H](CCCNC(=N)N)C(=O)N[C@@H](CCCNC(=N)N)C(=O)N[C@@H](CCCNC(=N)N)C(=O)N[C@@H](CCCCN)C(=O)N[C@@H](CCCCN)C(=O)N[C@@H](CCCNC(=N)N)C(=O)N[C@H](C(N)=O)[C@@H](C)O | 57.6 s | 23 nM
2 | CC(=O)N[C@@H](Cc1ccccc1)C(=O)N[C@@H](C)C(=O)N[C@@H](CCCNC(=N)N)C(=O)N[C@@H](CCCNC(=N)N)C(=O)N[C@@H](CCCNC(=N)N)C(=O)N[C@@H](CCCCN)C(=O)N[C@@H](CCCCN)C(=O)N[C@@H](CCCNC(=N)N)C(=O)N[C@H](C(N)=O)[C@@H](C)O | 33.6 s | 14 nM
3 | CC(=O)N[C@@H](CCCNC(=N)N)C(=O)N[C@@H](C)C(=O)N[C@@H](CCCNC(=N)N)C(=O)N[C@@H](CCCNC(=N)N)C(=O)N[C@@H](CCCNC(=N)N)C(=O)N[C@@H](CCCCN)C(=O)N[C@@H](CCCCN)C(=O)NN(CCCNC(=N)N)CC(=O)N[C@@H](Cc1ccccc1)C(N)=O | 155 s | 2500 nM
4 | CC(=O)N[C@@H](CCCNC(=N)N)C(=O)N[C@@H](C)C(=O)N[C@@H](CCC(=O)O)C(=O)N[C@@H](CCCNC(=N)N)C(=O)N[C@@H](CCCNC(=N)N)C(=O)N[C@@H](CCCCN)C(=O)N[C@@H](CCCCN)C(=O)N[C@@H](CCCNC(=N)N)C(=O)N[C@H](C(N)=O)[C@@H](C)O |  | 140 nM
5 | CC(=O)N[C@@H](CCCNC(=N)N)C(=O)N[C@@H](C)C(=O)N[C@@H](Cc1ccccc1)C(=O)N[C@@H](CCCNC(=N)N)C(=O)N[C@@H](CCCNC(=N)N)C(=O)N[C@@H](CCCCN)C(=O)N[C@@H](CCCCN)C(=O)N[C@@H](CCCNC(=N)N)C(=O)N[C@H](C(N)=O)[C@@H](C)O | 12.6 s | 29 nM
6 | CC(=O)N[C@@H](CCCNC(=N)N)C(=O)N[C@@H](C)C(=O)NCC(=O)N[C@@H](CCCNC(=N)N)C(=O)N[C@@H](CCCNC(=N)N)C(=O)N[C@@H](CCCCN)C(=O)N[C@@H](CCCCN)C(=O)N[C@@H](CCCNC(=N)N)C(=O)N[C@H](C(N)=O)[C@@H](C)O |  | 35 nM
7 | CC(=O)N[C@@H](CCCNC(=N)N)C(=O)NCC(=O)N[C@@H](CCCNC(=N)N)C(=O)N[C@@H](CCCNC(=N)N)C(=O)N[C@@H](CCCNC(=N)N)C(=O)N[C@@H](CCCCN)C(=O)N[C@@H](CCCCN)C(=O)N[C@@H](CCCNC(=N)N)C(=O)N[C@H](C(N)=O)[C@@H](C)O |  | 17 nM
8 | CSCC[C@H](NC(=O)[C@H](CCCNC(=N)N)NC(=O)[C@H](C)NC(=O)[C@H](CCCNC(=N)N)NC(C)=O)C(=O)N[C@@H](CCCNC(=N)N)C(=O)N[C@@H](CCCCN)C(=O)N[C@@H](CCCCN)C(=O)N[C@@H](CCCNC(=N)N)C(=O)N[C@H](C(N)=O)[C@@H](C)O |  | 16 nM
9 | CC(=O)N[C@@H](CCCNC(=N)N)C(=O)N[C@@H](C)C(=O)N[C@@H](CCCNC(=N)N)C(=O)N[C@H](C(=O)N[C@@H](CCCNC(=N)N)C(=O)N[C@@H](CCCCN)C(=O)N[C@@H](CCCCN)C(=O)N[C@@H](CCCNC(=N)N)C(=O)N[C@H](C(N)=O)[C@@H](C)O)C(C)(C)C |  | 16 nM
10 | CC(=O)N[C@@H](CCCNC(=N)N)C(=O)N[C@@H](CCC(=O)O)C(=O)N[C@@H](CCCNC(=N)N)C(=O)N[C@@H](CCCNC(=N)N)C(=O)N[C@@H](CCCNC(=N)N)C(=O)N[C@@H](CCCCN)C(=O)N[C@@H](CCCCN)C(=O)N[C@@H](CCCNC(=N)N)C(=O)N[C@H](C(N)=O)[C@@H](C)O |  | 24 nM
11 | CC[C@H](C)[C@@H](NC(=O)[C@H](CCCNC(=N)N)NC(=O)[C@H](C)NC(=O)[C@H](CCCNC(=N)N)NC(C)=O)C(=O)N[C@@H](CCCNC(=N)N)C(=O)N[C@@H](CCCCN)C(=O)N[C@@H](CCCCN)C(=O)N[C@@H](CCCNC(=N)N)C(=O)N[C@H](C(N)=O)[C@@H](C)O |  | 240 nM
12 | CC(=O)N[C@@H](C)C(=O)N[C@H](C(=O)N[C@@H](CCCNC(=N)N)C(=O)N[C@@H](CCCNC(=N)N)C(=O)N[C@@H](CCCNC(=N)N)C(=O)N[C@@H](CCCCN)C(=O)N[C@@H](CCCCN)C(=O)N[C@@H](CCCNC(=N)N)C(=O)N[C@H](C(N)=O)[C@@H](C)O)C(C)C (Ac-AVRRRKKRT-NH2) |  | 10 nM
13 | CC(=O)N[C@@H](C)C(=O)N[C@@H](Cc1c[nH]c2ccccc12)C(=O)N[C@@H](CCCNC(=N)N)C(=O)N[C@@H](CCCNC(=N)N)C(=O)N[C@@H](CCCNC(=N)N)C(=O)N[C@@H](CCCCN)C(=O)N[C@@H](CCCCN)C(=O)N[C@@H](CCCNC(=N)N)C(=O)N[C@H](C(N)=O)[C@@H](C)O (Ac-AWRRRKKRT-NH2) |  | 30 nM
14 | CC(=O)N[C@@H](CCCNC(=N)N)C(=O)N[C@@H](C)C(=O)N[C@@H](Cc1ccc(O)cc1)C(=O)N[C@@H](CCCNC(=N)N)C(=O)N[C@@H](CCCNC(=N)N)C(=O)N[C@@H](CCCCN)C(=O)N[C@@H](CCCCN)C(=O)N[C@@H](CCCNC(=N)N)C(=O)N[C@H](C(N)=O)[C@@H](C)O |  | 48 nM
15 | CC[C@H](C)[C@H](NC(=O)[C@H](CCCNC(=N)N)NC(=O)[C@H](C)NC(=O)[C@@H](NC(C)=O)C(C)C)C(=O)N[C@@H](CCCNC(=N)N)C(=O)N[C@@H](CCCCN)C(=O)N[C@@H](CCCCN)C(=O)N[C@@H](CCCNC(=N)N)C(=O)N[C@H](C(N)=O)[C@@H](C)O (Ac-VARIRKKRT-NH2) |  | 10 nM
